From ChEMBL document CHEMBL1255269 (Antimicrob Agents Chemother, 2008)
Activity calls are given as the source filed them. No cut-off for these calls is given here.

Experiments:
Salmonella typhimurium [1] = test: Antimicrobial activity against Salmonella enterica subsp. enterica serovar Typhimurium PT99/DAB69 in pigeon spleen assessed as decrease in bacterial count relative to untreated control; type: functional, organism-based
Procedure, shortened: (§1)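 Homing pigeons, 10 per group, housed individually. Crop inoculation with 10^8 CFU in 1 ml PBS. […] Tissue CFU per gram counted by plating tenfold dilutions on brilliant green agar, with enrichment in buffered peptone water and tetrathionate broth if direct plating was negative.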

[2] = Half life at beta phase in pigeon at 30 mg/kg, po by naive pooling approach; type: ADME, organism-based; parameters: dose 30 mg/kg, route oral; details: columba livia, in vivo
Procedure, shortened: (§2)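 Crossover design, one week apart, 24 homing pigeons. […] Blood taken at 0.25–8 h, six samples per time point; plasma assayed by HPLC-UV (linear 0.05–20 μg/ml). Data fitted by naive pooling, iv biexponential and oral triexponential two-compartment models, plus nonlinear mixed-effects modelling; F derived from mean AUC0–∞.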

[3] = Mean residence time in pigeon at 30 mg/kg, iv by naive pooling approach; type: ADME, organism-based; parameters: dose 30 mg/kg, route intravenous; details: columba livia, in vivo, read-out: Time; procedure, shortened: as §2
in vivo [4] = details: columba livia, plasma, po, 30 mg/kg
[5] = Volume of distribution in central compartment in pigeon at 30 mg/kg, iv; type: ADME, organism-based; parameters: dose 30 mg/kg, route intravenous; details: columba livia, in vivo; procedure, shortened: as §2
[6] = Volume of distribution in pigeon at 30 mg/kg, iv by naive pooling approach; type: ADME, organism-based; parameters: dose 30 mg/kg, route intravenous; details: columba livia, in vivo; procedure, shortened: as §2
[7] = Oral bioavailability in pigeon at 30 mg/kg, po by naive pooling approach; type: ADME, organism-based; details: columba livia, in vivo; procedure, shortened: as §2
in vivo [8] = details: columba livia, plasma, iv, 30 mg/kg
in vivo [9] = details: columba livia, plasma, po, 30 mg/kg; remark: listed apart in the source
Salmonella typhimurium [10] = test: Antimicrobial activity against Salmonella enterica subsp. enterica serovar Typhimurium PT99/DAB69 at 2 ug/ml after 16 hrs; type: functional
Procedure, shortened: (§3)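 Killing curve in Mueller-Hinton broth inoculated with 5 × 10^5 CFU of the strain (grown in LB, 37°C, 16 h, static). […] Tenfold dilutions plated onto Mueller-Hinton agar at several time points after inoculation; the decrease in log10 CFU is read at 16 h.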

Columba livia = test: Drug uptake in Salmonella enterica subsp. enterica serovar Typhimurium PT99/DAB69 infected pigeon at 26 to 45 mg/kg; type: ADME, organism-based; parameters: dose 26-45 mg/kg; details: in vivo
[11] = Plasma protein binding in pigeon at 10 ug/ml; type: ADME, cell-free; details: columba livia, read-out: PPB (converted)
Procedure, shortened: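 Ultrafiltration through a 30K membrane, free drug in the ultrafiltrate measured by HPLC. Bound drug taken as total minus free.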

[12] = Half life at beta phase in pigeon at 30 mg/kg, iv by naive pooling approach; type: ADME, organism-based; parameters: dose 30 mg/kg, route intravenous; details: columba livia, in vivo; procedure, shortened: as §2
[13] = Cmax in pigeon at 30 mg/kg, po by naive pooling approach; type: ADME, organism-based; parameters: dose 30 mg/kg, route oral; details: columba livia, in vivo; procedure, shortened: as §2
Salmonella typhimurium [14] = test: Antimicrobial activity against Salmonella enterica subsp. enterica serovar Typhimurium PT99/DAB69 at 4 ug/ml after 16 hrs; type: functional; procedure, shortened: as §3
[15] = Oral bioavailability in pigeon at 30 mg/kg, po; type: ADME, organism-based; details: columba livia, in vivo; procedure, shortened: as §2
Salmonella typhimurium [16] = test: Antimicrobial activity against Salmonella enterica subsp. enterica serovar Typhimurium PT99/DAB69 in pigeon kidney assessed as decrease in bacterial count relative to untreated control; type: functional, organism-based; procedure, shortened: as §1
[17] = Tmax in pigeon at 30 mg/kg, po by naive pooling approach; type: ADME, organism-based; parameters: dose 30 mg/kg, route oral; details: columba livia, in vivo; procedure, shortened: as §2
in vivo [18] = details: columba livia, plasma, iv, 30 mg/kg; remark: listed apart in the source

## CS(=O)(=O)c1ccc([C@@H](O)[C@@H](CF)NC(=O)C(Cl)Cl)cc1 [FLORFENICOL]
Salmonella typhimurium [1]
  Activity: inactive
[2]
  half-life: 2.69 h
[3]
  MRT: 1.43 h
In vivo [4]
  AUC(0-inf): 12500 ng·h/mL
[5]
  Vd: 0.88 L/kg
[6]
  Vd: 2.02 L/kg
[7]
  bioavailability: 58.5%
In vivo [8]
  AUC(0-inf): 22700 ng·h/mL
In vivo [9]
  AUC(0-inf): 13100 ng·h/mL
Salmonella typhimurium [10]
  log10cfu: 1
Columba livia
  Drug uptake: 35 mg/kg
[11]
  fraction unbound at 10 ug/ml: 0.288
[12]
  half-life: 1.73 h
[13]
  Cmax: 5100 ng/mL
Salmonella typhimurium [14]
  log10cfu: 2
[15]
  bioavailability: 60%
Salmonella typhimurium [16]
  Activity: inactive
[17]
  Tmax: 0.69 h
In vivo [18]
  AUC(0-inf): 21300 ng·h/mL
